Experiments:
[1] = folding enthalpy; higher = less favourable; fluorescence melt of hairpins on a sequencing array, two-state fit; conditions: sodium 0.088 M
How it was run: (§1)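 Hairpins were imaged by Cy3 fluorescence on a sequenced MiSeq flow cell with annealed Cy3 and quencher oligos, in 50 mM Na-HEPES pH 8.0, 25 mM NaCl, in 2.5 °C steps up to 60 °C. Bootstrapped two-state fits of normalised signals gave melting temperature and folding enthalpy. Four replicates were combined by inverse variance, and fitted temperatures were raised by 9.35 °C to match UV melts.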

[2] = melting temperature; fluorescence melt of hairpins on a sequencing array, two-state fit, raised by 9.35 °C to match UV melts; conditions: sodium 0.088 M
How it was run: as §1

Sequence	folding enthalpy [1]	Tm [2]
GATCGTGAGCACGATC ((((((....))))))	-37.1 kcal/mol	55.9 °C
GCAAGCGGAAACGCCTGC (((.(((....))).)))	-17.1 kcal/mol	54.2 °C
GAAAGCGGAAACGTTTTC ((((.((....)).))))	-30.5 kcal/mol	42.4 °C
GCGTCTACGAAAGTACGC (((..(((....))))))	-28.4 kcal/mol	47.6 °C
GGATACGAAAGTAGCTCC ((((((....)))..)))	-12.7 kcal/mol	37.1 °C
GCCCCTGGAAACAGGAGC ((.((((....)))).))	-30.6 kcal/mol	47.5 °C
GATCCTTGCAAGGATC ((((((....))))))	-41 kcal/mol	55.4 °C
GCACCGCGAAAGCATTGC (((..((....))..)))	-10.3 kcal/mol	33.4 °C
GCTTCCGAAAGGATTAGC ((((((....)))..)))	-23.2 kcal/mol	38.3 °C
GTGTTGACGAAAGTCCAC (((..(((....))))))	-19.6 kcal/mol	41.6 °C
GATCTGCGGCAGATC ((((((...))))))	-46.3 kcal/mol	50.2 °C
GGGACGGGAAACCGTTCC ((.((((....)))).))	-35.2 kcal/mol	57.2 °C
GATCCATGCATGGATC ((((((....))))))	-42.5 kcal/mol	58.8 °C
GATCGTTTTACGATC ((((((...))))))	-40.8 kcal/mol	60.1 °C
GTTGGGGAAACCCAAC ((((((....))))))	-36.8 kcal/mol	60 °C
CGAACCGGAAACGGCTCG (((.(((....))).)))	-35.5 kcal/mol	49.9 °C
GATCATACAAATGATC ((((((....))))))	-33.6 kcal/mol	44.6 °C
GTACTTGGAAACGAGTAC (((((.(....).)))))	-33.6 kcal/mol	44.2 °C
GATCCTCTGAGGATC ((((((...))))))	-33 kcal/mol	51.9 °C
GCGGGGTTCCGC ((((....))))	-18.7 kcal/mol	61.1 °C
GCGGTGCGAAAGCCACGC (((..((....))..)))	-19.8 kcal/mol	61.5 °C
GCTTATCGAAAGATAGC (((.(((....))))))	-27.5 kcal/mol	43.4 °C
GGGACAGGAAACTGTCTC (.(((((....))))).)	-28.1 kcal/mol	51.1 °C

Sequence	folding enthalpy [1]	Tm [2]
GGGAGAGGAAACTCTCTC (.(((((....))))).)	-21.4 kcal/mol	46.2 °C
GACAGGCGAAAGCCGGTC (((.(((....))).)))	-25.9 kcal/mol	67.1 °C
GATTTCGGAAACGAAACC (.(((((....))))).)	-19.6 kcal/mol	35.8 °C
GCCTACGCGAAAGCGGGC (((..(((....))))))	-14.8 kcal/mol	62.1 °C
GATCGAAAACTCGATC ((((((....))))))	-30.3 kcal/mol	47.2 °C
GCGATTATTCGC ((((....))))	-25.1 kcal/mol	52.4 °C
GAGGTTGGAAACGACCTC (((((.(....).)))))	-34.4 kcal/mol	51.3 °C
GATAGTGGAAACACTATC (((((((....)))))))	-47.2 kcal/mol	54.5 °C
GATCCTTAAAGGATC ((((((...))))))	-33.7 kcal/mol	51.7 °C
GGTCCCGAAAGGGGCACC ((((((....)))..)))	-11.3 kcal/mol	50.7 °C
GCGGGGCGAAAGCACAGC ((.(.((....)).).))	-31.8 kcal/mol	65.4 °C
GCAGCCGAAAGGCAATGC ((((((....)))..)))	-17 kcal/mol	52.1 °C
GATCGCTTACGCGATC ((((((....))))))	-31.8 kcal/mol	68.6 °C
GATCCTATTAAGGATC ((((((....))))))	-44.9 kcal/mol	52.2 °C
GTGTACGAAAGTATGCAC ((((((....)))..)))	-17.7 kcal/mol	35.6 °C
GTGTTACGAAAGTAGCAC (((.(((....))).)))	-35.7 kcal/mol	53.9 °C
GGCTCCGAAAGGACTGCC ((((((....)))..)))	-19.1 kcal/mol	47.6 °C
GCGATAACGAAAGTTCGC (((..(((....))))))	-28.2 kcal/mol	51.1 °C
GATCAGACCACTGATC ((((((....))))))	-37.1 kcal/mol	49.4 °C
GCTGCTGGAAACAGCGGC ((.((((....)))).))	-45.2 kcal/mol	65.8 °C
GCGGTCTCCGC ((((...))))	-29.1 kcal/mol	56.3 °C
GCGCTAGGAAACCAGCGC (((((.(....).)))))	-45.4 kcal/mol	57.3 °C
GGCGCCGAAAGGCATGCC ((((((....)))..)))	-19.2 kcal/mol	59.7 °C

Sequence	folding enthalpy [1]	Tm [2]
GGAAACCGAAAGGTCTCC (((.(((....))).)))	-27.5 kcal/mol	44.8 °C
GATCAAGGAAACTTGATC (((((((....)))))))	-46.6 kcal/mol	54 °C
GAATACGAAAGTATCTTC ((((((....)))..)))	-28.1 kcal/mol	46.2 °C
GAATGCGGAAACGTGTTC (((..((....))..)))	-31.8 kcal/mol	40.3 °C
CGTAGGCGGAAACGCACG (((..(((....))))))	-15.1 kcal/mol	42.1 °C
GCGCATACGAAAGTACGC (((..(((....))))))	-22.7 kcal/mol	44.9 °C
GCAACGCGAAAGCATCGC ((.(.((....)).).))	-13.5 kcal/mol	39.2 °C
GCAATCCGAAAGGAGTGC (((.(((....))).)))	-48 kcal/mol	61.1 °C
GATCCTAGCAGGATC ((((((...))))))	-37 kcal/mol	55.9 °C
GTGAGAGGAAACTCTCGC (.(((((....))))).)	-27.2 kcal/mol	51.2 °C
GCTCGGACGAAAGTCAGC (((..(((....))))))	-12.3 kcal/mol	39.1 °C
GTGCCGCCGAAAGGCCAC (((..(((....))))))	-9.13 kcal/mol	60 °C
GTCAGCGGAAACGCTAAC ((.((((....)))).))	-15.2 kcal/mol	37.4 °C
GGTTTCGAAAGAAGGACC ((((((....)))..)))	-15.5 kcal/mol	29.1 °C
GGGAAGGGAAACCTCCCC (((.(((....))).)))	-21.6 kcal/mol	45.2 °C
GGCAACGCGAAAGCGGCC (((..(((....))))))	-19.8 kcal/mol	59.7 °C
GTAGCCCGAAAGGGTTAC (((.(((....))).)))	-25.4 kcal/mol	60.2 °C
GCGTCGCGAAAGCCACGC ((((.((....)).))))	-31.1 kcal/mol	64 °C
GGTCGACGAAAGTCTACC (((.(((....))).)))	-34.7 kcal/mol	49.8 °C
GCGAAGCGAAAGCCTTGC ((.(.((....)).).))	-7.85 kcal/mol	36.3 °C
GCCACGGCGAAAGCCGGC (((..(((....))))))	-7.83 kcal/mol	49.1 °C
CGGTCGGAAACGAAACCG ((((((....)))..)))	-28.4 kcal/mol	43.3 °C
GTGAGAGGAAACCCTCAC (((((.(....).)))))	-26.2 kcal/mol	43.5 °C

Sequence	folding enthalpy [1]	Tm [2]
GCACGAGGAAACTCGCGC ((.((((....)))).))	-43.5 kcal/mol	54.5 °C
GATCCTCAGAGGATC ((((((...))))))	-31.6 kcal/mol	52.1 °C
GATCCAAGCTGGATC ((((((...))))))	-28.8 kcal/mol	50.5 °C
GCGGTGCGAAAGCCGCGC (((..((....))..)))	-27.7 kcal/mol	68.9 °C
GTCAATGGAAACACTGAC ((((.((....)).))))	-22.1 kcal/mol	34.5 °C
GTGGTCGGAAACGGTCAC (((..((....))..)))	-23 kcal/mol	44.2 °C
GCTAAGCGAAAGCATAGC ((((.((....)).))))	-27 kcal/mol	54.8 °C
GATCACGGAAACGTGATC (((((((....)))))))	-34.2 kcal/mol	66.2 °C
GTCACCCGAAAGGGAGAC (((.(((....))).)))	-33.6 kcal/mol	57.2 °C
GGCGTAACGAAAGTTGCC (((..(((....))))))	-25.3 kcal/mol	48.9 °C
GATCTATACTTAGATC ((((((....))))))	-46.9 kcal/mol	45.6 °C
GCTGCGCGAAAGCCCCGC ((.(.((....)).).))	-9.96 kcal/mol	31.8 °C
GATCCTGGATAGGATC ((((((....))))))	-39 kcal/mol	57.5 °C
GTTGCTGGAAACAGCAAC (((((((....)))))))	-62.8 kcal/mol	65.8 °C
GATCGGGGCTCCGATC ((((((....))))))	-34.5 kcal/mol	59.4 °C
CGAAAGAAATTTCG (((((....)))))	-13.6 kcal/mol	38.5 °C
GCAACGCGAAAGCGTGC (((.(((....))))))	-14.2 kcal/mol	69.1 °C
GATCGAGCAATCGATC ((((((....))))))	-39.7 kcal/mol	57.7 °C
GCGAGTATCGC ((((...))))	-18.7 kcal/mol	58.4 °C
GACACAGGAAACTACGTC (((..((....))..)))	-17 kcal/mol	28.8 °C
GATCGTATTCACGATC ((((((....))))))	-34.7 kcal/mol	55.1 °C
GAGGGCACGAAAGTGCTC (((..(((....))))))	-7.41 kcal/mol	44 °C
GCATCCGGAAACGGATAC (.(((((....))))).)	-16.9 kcal/mol	39.7 °C
